Reference: ChEMBL document CHEMBL1152649, “Synthesis, cytotoxicity and human telomerase inhibition activities of a series of 1,2-heteroannelated anthraquinones and anthra[1,2-d]imidazole-6,11-dione homologues” (2009)

Experiments:
MDA-MB-231 = assay: Growth inhibition of human MDA-MB-231 cells; type: functional
How it was run: (§1)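 NCI 60 cancer cell line screen run per the Developmental Therapeutics Program protocol. Dose–response curves were plotted against log10 drug concentration for each cell line within its subpanel, and mean graph midpoint values were calculated.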

[1] = Growth inhibition of human Hs 578T cells; type: functional; how it was run: as §1
BT-549 = assay: Growth inhibition of human BT549 cells; type: functional; how it was run: as §1
SW-620 [2] = assay: Antiproliferative activity against human SW620 cells assessed as cell growth at 10 uM; type: functional; conditions: read-out: Activity
How it was run: (§2)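 NCI 60 cell line panel, single dose (10^-5 M), run per the Developmental Therapeutics Program protocol (one dose mean graph). Each result is the growth percentage of treated cells relative to untreated control cells.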

MCF7 = assay: Antiproliferative activity against human MCF7 cells assessed as cell growth at 10 uM; type: functional; conditions: read-out: Activity
How it was run: (§3)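 NCI 60 cell line panel, single-dose screen (10^-5 M) run by the developmental therapeutics program protocol. Results are given as growth percent of treated cells relative to untreated control cells for each line.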

MDA-MB-435 [3] = assay: Antiproliferative activity against human MDA-MB-435 cells assessed as cell growth at 10 uM; type: functional; conditions: read-out: Activity; how it was run: as §3
SK-OV-3 = assay: Antiproliferative activity against human SKOV3 cells assessed as cell growth at 10 uM; type: functional; conditions: read-out: Activity; how it was run: as §3
K562 = assay: Antiproliferative activity against human K562 cells assessed as cell growth at 10 uM; type: functional; conditions: read-out: Activity; how it was run: as §3
SR = assay: Antiproliferative activity against human SR cells assessed as cell growth at 10 uM; type: functional; conditions: read-out: Activity; how it was run: as §2
786-0 = assay: Antiproliferative activity against human 786-0 cells assessed as cell growth at 10 uM; type: functional; conditions: read-out: Activity; how it was run: as §3
ACHN [4] = assay: Antiproliferative activity against human ACHN cells assessed as cell growth at 10 uM; type: functional; conditions: read-out: Activity; how it was run: as §3
CAKI-1 [5] = assay: Antiproliferative activity against human Caki1 cells assessed as cell growth at 10 uM; type: functional; conditions: read-out: Activity; how it was run: as §3
SK-MEL-5 = assay: Antiproliferative activity against human SK-MEL-5 cells assessed as cell growth at 10 uM; type: functional; conditions: read-out: Activity; how it was run: as §3
HL-60(TB) = assay: Growth inhibition of human HL-60(TB) cells; type: functional
How it was run: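 NCI 60-cell-line panel run under the Developmental Therapeutics Program protocol. Dose-response curves are plotted against log10 drug concentration for each cell line within its subpanel, and GI50 is read from these curves.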

[6] = Growth inhibition of human […] cells; type: functional
How it was run: (§4)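 Assayed in the NCI 60 human cancer cell line panel under the Developmental Therapeutics Program protocol. For each line, dose–response curves were plotted against log10 drug concentration. In the one-dose screen at 10^-5 M, growth was given as percent of untreated control cells, and mean graph midpoint values were averaged.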

A549 = assay: Growth inhibition of human A549 cells; type: functional; how it was run: as §1
NCI-H322M [7] = assay: Growth inhibition of human NCI-H322M cells; type: functional; how it was run: as §1
NCI-H460 [8] = assay: Growth inhibition of human NCI-H460 cells; type: functional; how it was run: as §1
NCI-H522 = assay: Growth inhibition of human NCI-H522 cells; type: functional; how it was run: as §1
HCC 2998 = assay: Growth inhibition of human HCC2998 cells; type: functional; how it was run: as §1
HCT-116 = assay: Growth inhibition of human HCT116 cells; type: functional; how it was run: as §1
HT-29 = assay: Growth inhibition of human HT-29 cells; type: functional; how it was run: as §1
SW-620 [9] = assay: Growth inhibition of human SW620 cells; type: functional; how it was run: as §4
Malme-3M = assay: Growth inhibition of human MALME-3M cells; type: functional; how it was run: as §1
MDA-MB-435 [10] = assay: Growth inhibition of human MDA-MB-435 cells; type: functional; how it was run: as §1
SK-MEL-28 = assay: Growth inhibition of human SK-MEL-28 cells; type: functional; how it was run: as §4
UACC-62 = assay: Growth inhibition of human UACC62 cells; type: functional; how it was run: as §4
IGROV-1 = assay: Growth inhibition of human IGROV1 cells; type: functional; how it was run: as §1
OVCAR-3 = assay: Growth inhibition of human OVCAR-3 cells; type: functional; how it was run: as §1
OVCAR-4 = assay: Growth inhibition of human OVCAR4 cells; type: functional; how it was run: as §1
OVCAR-8 = assay: Growth inhibition of human OVCAR8 cells; type: functional; how it was run: as §1
ACHN [11] = assay: Growth inhibition of human ACHN cells; type: functional; how it was run: as §1
CAKI-1 [12] = assay: Growth inhibition of human Caki1 cells; type: functional; how it was run: as §1
TK-10 = assay: Growth inhibition of human TK10 cells; type: functional; how it was run: as §4
NCI-H23 = assay: Antiproliferative activity against human NCI-H23 cells assessed as cell growth at 10 uM; type: functional; conditions: read-out: Activity; how it was run: as §3
NCI-H322M [13] = assay: Antiproliferative activity against human NCI-H322M cells assessed as cell growth at 10 uM; type: functional; conditions: read-out: Activity; how it was run: as §3
NCI-H460 [14] = assay: Antiproliferative activity against human NCI-H460 cells assessed as cell growth at 10 uM; type: functional; conditions: read-out: Activity; how it was run: as §3
KM12 = assay: Antiproliferative activity against human KM12 cells assessed as cell growth at 10 uM; type: functional; conditions: read-out: Activity; how it was run: as §3
[15] = target: Telomerase reverse transcriptase (Homo sapiens) (UniProt O14746); assay: Inhibition of TERT in human H1299 cells assessed as residual transcriptional activity at 100 uM after 24 hrs by SEAP reporter gene assay; values are per cent of control
[16] = read-out: LC50 (the source's name)

Telomerase reverse transcriptase (Homo sapiens), sequence (O14746 whole entry): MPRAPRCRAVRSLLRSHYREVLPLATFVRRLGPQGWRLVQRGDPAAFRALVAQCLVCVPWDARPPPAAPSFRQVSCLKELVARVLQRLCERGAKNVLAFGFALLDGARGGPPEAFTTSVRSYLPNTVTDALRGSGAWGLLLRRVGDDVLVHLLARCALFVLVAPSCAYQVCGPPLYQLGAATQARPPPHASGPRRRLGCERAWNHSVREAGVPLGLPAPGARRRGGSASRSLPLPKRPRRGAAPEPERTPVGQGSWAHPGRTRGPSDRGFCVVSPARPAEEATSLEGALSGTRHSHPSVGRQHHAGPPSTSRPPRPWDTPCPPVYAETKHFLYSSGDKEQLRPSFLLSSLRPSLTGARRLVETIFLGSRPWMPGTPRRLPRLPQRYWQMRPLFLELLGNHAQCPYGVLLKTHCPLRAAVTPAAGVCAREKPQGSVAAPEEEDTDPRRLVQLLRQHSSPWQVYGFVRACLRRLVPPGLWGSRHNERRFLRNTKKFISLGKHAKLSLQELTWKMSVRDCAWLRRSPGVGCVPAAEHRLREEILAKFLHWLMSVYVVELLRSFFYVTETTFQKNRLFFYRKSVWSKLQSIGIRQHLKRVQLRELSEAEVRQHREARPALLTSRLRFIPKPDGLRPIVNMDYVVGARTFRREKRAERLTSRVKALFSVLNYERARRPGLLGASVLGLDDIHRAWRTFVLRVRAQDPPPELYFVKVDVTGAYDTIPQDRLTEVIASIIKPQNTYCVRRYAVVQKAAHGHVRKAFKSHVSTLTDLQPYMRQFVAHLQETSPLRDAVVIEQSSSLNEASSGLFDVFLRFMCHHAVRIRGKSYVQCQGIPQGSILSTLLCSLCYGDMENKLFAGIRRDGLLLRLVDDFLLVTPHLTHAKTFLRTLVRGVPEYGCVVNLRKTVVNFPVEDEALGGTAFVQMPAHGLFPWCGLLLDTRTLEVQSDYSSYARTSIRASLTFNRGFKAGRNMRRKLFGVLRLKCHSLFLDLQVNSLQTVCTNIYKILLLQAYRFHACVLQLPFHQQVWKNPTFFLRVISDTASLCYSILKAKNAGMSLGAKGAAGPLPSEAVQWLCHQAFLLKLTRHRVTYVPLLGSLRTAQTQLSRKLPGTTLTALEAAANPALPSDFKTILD

O=C1c2ccccc2C(=O)c2c1ccc1nccnc21
GI50 (MDA-MB-231): 19.1 µM | LC50 (concentration killing 50% of cells) (MDA-MB-231): > 100 µM | TGI (MDA-MB-231): > 100 µM | GI50 [1]: 14.1 µM | LC50 [1]: > 100 µM | TGI [1]: 91.4 µM | GI50 (BT-549): 12.2 µM | LC50 (BT-549): > 100 µM | TGI (BT-549): 93.5 µM | growth at 10 µM (SW-620 [2]): 39.2% | growth at 10 µM (MCF7): 39.7% | growth at 10 µM (MDA-MB-435 [3]): 102% | growth at 10 µM (SK-OV-3): 78.2% | growth at 10 µM (K562): 37.2% | growth at 10 µM (SR): 82.9% | growth at 10 µM (786-0): 28.4% | growth at 10 µM (ACHN [4]): 46.5% | growth at 10 µM (CAKI-1 [5]): 87.9% | growth at 10 µM (SK-MEL-5): 66.6% | GI50 (HL-60(TB)): 0.68 µM | TGI (HL-60(TB)): 11.5 µM | CC50 (HL-60(TB); [16]): 83.7 µM | GI50 [6]: 1.61 µM | TGI [6]: > 100 µM | CC50 [6, 16]: > 100 µM | GI50 (A549): 4.53 µM | TGI (A549): > 100 µM | CC50 (A549; [16]): > 100 µM | GI50 (NCI-H322M [7]): 16.3 µM | TGI (NCI-H322M [7]): 96.1 µM | CC50 (NCI-H322M [7]; [16]): > 100 µM | GI50 (NCI-H460 [8]): 2.01 µM | TGI (NCI-H460 [8]): 26.9 µM | CC50 (NCI-H460 [8]; [16]): > 100 µM | GI50 (NCI-H522): 4.64 µM | TGI (NCI-H522): 32.5 µM | CC50 (NCI-H522; [16]): > 100 µM | GI50 (HCC 2998): 1.4 µM | TGI (HCC 2998): 83.5 µM | CC50 (HCC 2998; [16]): > 100 µM | GI50 (HCT-116): 12.3 µM | TGI (HCT-116): > 100 µM | CC50 (HCT-116; [16]): > 100 µM | GI50 (HT-29): 7.01 µM | TGI (HT-29): > 100 µM | CC50 (HT-29; [16]): > 100 µM | GI50 (SW-620 [9]): 1.71 µM | TGI (SW-620 [9]): 30.8 µM | CC50 (SW-620 [9]; [16]): > 100 µM | GI50 (Malme-3M): 4.48 µM | TGI (Malme-3M): 20.7 µM | CC50 (Malme-3M; [16]): 70.8 µM | GI50 (MDA-MB-435 [10]): 11.1 µM | TGI (MDA-MB-435 [10]): 23.7 µM | CC50 (MDA-MB-435 [10]; [16]): 50.4 µM | GI50 (SK-MEL-28): 21 µM | TGI (SK-MEL-28): 91.1 µM | CC50 (SK-MEL-28; [16]): > 100 µM | GI50 (UACC-62): 13.3 µM | TGI (UACC-62): 56.1 µM | CC50 (UACC-62; [16]): > 100 µM | GI50 (IGROV-1): 2.55 µM | TGI (IGROV-1): 35.9 µM | CC50 (IGROV-1; [16]): > 100 µM | GI50 (OVCAR-3): 2.34 µM | TGI (OVCAR-3): 12.5 µM | CC50 (OVCAR-3; [16]): > 100 µM | GI50 (OVCAR-4): 10.5 µM | TGI (OVCAR-4): > 100 µM | CC50 (OVCAR-4; [16]): > 100 µM | GI50 (OVCAR-8): 5.07 µM | TGI (OVCAR-8): > 100 µM | CC50 (OVCAR-8; [16]): > 100 µM | GI50 (ACHN [11]): 3.85 µM | TGI (ACHN [11]): > 100 µM | CC50 (ACHN [11]; [16]): > 100 µM | GI50 (CAKI-1 [12]): 5.83 µM | TGI (CAKI-1 [12]): > 100 µM | CC50 (CAKI-1 [12]; [16]): > 100 µM | GI50 (TK-10): 5 µM | TGI (TK-10): > 100 µM | CC50 (TK-10; [16]): > 100 µM | growth at 10 µM (NCI-H23): 65.1% | growth at 10 µM (NCI-H322M [13]): 96.3% | growth at 10 µM (NCI-H460 [14]): 31.7% | growth at 10 µM (KM12): 61% | residual activity [15]: 24%
